# Tests used:
# Format in all cases: functional
# Mus musculus [1] = assay: Antitumor activity against L1210 leukemia in mice (Average 7-day weight change (%)) at the dose of 200 mg/kg
# Procedure, shortened: (§1)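 Male B6D2F1J mice, groups of five to nine, inoculated ip with 10^5 L1210 cells on day 0. Drug treatment started day 1 on qd×5 or q4d(2,6) schedule. Vehicles: ara-C in sterile water; the n-butyl phosphate ester in 0.05 M pH 7.4 potassium phosphate buffer; others as suspensions in 0.4% Tween 80/0.5% low-density CMC/0.9% benzyl alcohol/0.9% saline. Mice weighed days 1 and 7; 7-day weight change given as g/mouse and %.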
# Mus musculus [2] = assay: Antitumor activity against L1210 leukemia in mice (Average 7-day weight change (%)) at the dose of 100 mg/kg; procedure, shortened: as §1
# Mus musculus [3] = assay: Antitumor activity against L1210/ara-C leukemia in mice (Average 7-day weight change) at the dose of 1000 mg/kg
# Procedure, shortened: (§2)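 Male B6D2F1J mice (5–9 per group) were given 10^5 L1210/ara-C cells i.p. on day 0, with treatment from day 1 on qd×5 or q4d(2,6). Vehicles were sterile water, pH 7.4 0.05 M phosphate buffer, or a Tween 80/CMC/benzyl alcohol saline suspension. Weights were taken on days 1 and 7; change is expressed in g/mouse and as a percentage.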
# Mus musculus [4] = assay: Antitumor activity against L1210/ara-C leukemia in mice (Average 7-day weight change (%)) at the dose of 200 mg/kg; procedure, shortened: as §2
# Mus musculus [5] = assay: Antitumor activity against L1210/ara-C leukemia in mice (Percent increase in life span.) at the dose of 200 mg/kg
# Procedure, shortened: (§3)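 Same protocol as the L1210 assay, but with 10^5 kinase-deficient L1210/ara-C cells inoculated ip into male B6D2F1J mice (groups of 5–9) on day 0. Treatment begins day 1, qd×5 or q4d(2,6). %ILS = (T/C − 1)×100 using median survival times of treated and control groups. Body weight recorded days 1 and 7.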
# Mus musculus [6] = assay: Antitumor activity against L1210 leukemia in mice (Percent increase in life span.) at the dose of 500 mg/kg
# Procedure, shortened: (§4)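 Male B6D2F1J mice, groups of 5–9, inoculated ip with 10^5 L1210 cells on day 0. Dosing starts day 1 on a qd×5 or q4d(2,6) schedule. Vehicles are sterile water, pH 7.4 0.05 M potassium phosphate buffer, or 0.4% Tween 80/0.5% CMC/0.9% benzyl alcohol/0.9% saline. %ILS = (T/C − 1)×100 from median survival. Weights taken days 1 and 7.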
# Mus musculus [7] = assay: Antitumor activity against L1210/ara-C leukemia in mice (Average weight per mouse on day 1.) at the dose of 500 mg/kg
# Procedure, shortened: (§5)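 Male B6D2F1J mice, groups of 5–9, inoculated ip with 10^5 L1210/ara-C cells on day 0. Dosing began day 1 on a qd×5 or q4d(2,6) schedule. Ara-C was given in sterile water, the n-butyl phosphate ester in 0.05 M pH 7.4 potassium phosphate buffer, and others as suspensions in 0.4% Tween 80/0.5% CMC/0.9% benzyl alcohol/0.9% saline. Mice were weighed on days 1 and 7; 7-day change given in g and %.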
# Mus musculus [8] = assay: Antitumor activity against L1210/ara-C leukemia in mice (Average 7-day weight change (%)) at the dose of 1000 mg/kg; procedure, shortened: as §2
# Mus musculus [9] = assay: Antitumor activity against L1210 leukemia in mice (Percent increase in life span.) at the dose of 50 mg/kg; procedure, shortened: as §4
# Mus musculus [10] = assay: Antitumor activity against L1210/ara-C leukemia in mice (Average weight per mouse on day 1.) at the dose of 1000 mg/kg; procedure, shortened: as §5
# Mus musculus [11] = assay: Antitumor activity against L1210 leukemia in mice (Average 7-day weight change (%)) at the dose of 500 mg/kg; procedure, shortened: as §1
# Mus musculus [12] = assay: Antitumor activity against L1210 leukemia in mice (Percent increase in life span.) at the dose of 250 mg/kg; procedure, shortened: as §4
# Mus musculus [13] = assay: Antitumor activity against L1210/ara-C leukemia in mice (Percent increase in life span.) at the dose of 250 mg/kg; procedure, shortened: as §3
smiles,measurement,setting,value
Nc1ccn([C@@H]2O[C@H](CO)[C@@H](O)[C@@H]2O)c(=O)n1 [CYTARABINE],Weight change,Mus musculus [1],-7%
same,Weight change,Mus musculus [2],-5%
same,Weight change,Mus musculus [3],2.4 g mouse-1
same,Weight change,Mus musculus [4],-14%
same,ILS at 200 mg/kg,Mus musculus [5],-13%
same,ILS at 500 mg/kg,Mus musculus [6],62%
same,Average weight,Mus musculus [7],20.2 g mouse-1
same,Weight change,Mus musculus [8],11%
same,ILS at 50 mg/kg,Mus musculus [9],75%
same,Average weight,Mus musculus [10],22 g mouse-1
same,Weight change,Mus musculus [11],2%
same,ILS at 250 mg/kg,Mus musculus [12],62%
same,ILS at 250 mg/kg,Mus musculus [13],12%
